From ChEMBL document CHEMBL5647683 (Oncogene, 2008)

Key:
A-431 [1] = experiment: Antitumor activity against human A-431 cells xenografted athymic NMRI-nu/nu female mouse as reduction in tumor volume at 75 mg/kg, po administered daily for 25 days relative to control; format: functional; conditions: time 25 day
In short: (§1)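 Female athymic NMRI-nu/nu mice (5–6 weeks, 21–31 g) given 1–5×10⁶ cells into the right flank; MDA-MB-453 tumors started from fresh 2×2×2 mm fragments. At 40–130 mm³, tumors were randomized to weight-based daily oral gavage (10 ml/kg; 1.8% HP-β-CD, 5% acetic acid (10%), 0.5% Natrosol) or vehicle. Caliper measurement 3×/week, volume π/6×L×W². Expressed as cumulative treated/control volume ratio; one-way ANOVA with Dunnett's test.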

[2] = Inhibition of human EGFR L858R-T790M double mutant expressed in mouse BaF3 cells assessed as reduction in cell survival incubated for 48 hrs by WST assay
[3] = Inhibition of human EGFR S752_I759del8 mutant expressed in mouse BaF3 cells assessed as reduction in cell survival incubated for 48 hrs by WST assay
[4] = Inhibition of human EGFR S752_I759del8-T790M mutant expressed in mouse BaF3 cells assessed as reduction in cell survival incubated for 48 hrs by WST assay
[5] = Inhibition of human EGFR L747_P753del7insS-T790M mutant expressed in mouse BaF3 cells assessed as reduction in cell survival incubated for 48 hrs by WST assay
[6] = Inhibition of human EGFR variant III deletion expressed in mouse BaF3 cells assessed as reduction in cell survival incubated for 48 hrs by WST assay
A-431 [7] = experiment: Antitumor activity against human A-431 cells xenografted athymic NMRI-nu/nu female mouse as reduction in tumor volume at 2x100 mg/kg, po administered daily for 25 days relative to control; format: functional; conditions: dose 100 mg/kg, time 25 day; in short: as §1

## COc1cc2ncnc(Nc3ccc(F)c(Cl)c3)c2cc1OCCCN1CCOCC1 [GEFITINIB]
A-431 [1]
  T/C: 46%

## C#Cc1cccc(Nc2ncnc3cc(OCCOC)c(OCCOC)cc23)c1 [ERLOTINIB]
[2]
  IC50: >10 µM
[3]
  IC50: 0.033 µM
[4]
  IC50: >10 µM
[5]
  IC50: >10 µM
[6]
  IC50: 0.144 µM

## CS(=O)(=O)CCNCc1ccc(-c2ccc3ncnc(Nc4ccc(OCc5cccc(F)c5)c(Cl)c4)c3c2)o1 [LAPATINIB]
A-431 [7]
  T/C: 32%
